Laboratory results: article PMC7451071 (MedChemComm, 2019)
“Also recorded” adds a separate entry of the source.

Tests used:
AT2 receptor [1] = details: cited from earlier work; for Induction of neurite outgrowth: NG108-15 cells
p42/p44mapk pathway = details: cited from earlier work
AT2 receptor [2] = assay: Neurite outgrowth assay in NG108-15 cells; format: cell-based; details: for Function (10 nM): three days, alone, with 10 μM PD 123319 or 100 nM Ang II
Outline: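 NG108-15 cells (passages 18–25; DMEM, 10% FBS, HAT, gentamycin; 37 °C, 7% CO2) plated at 3.6 × 10^4 cells/35 mm dish. They were treated once daily for three days from 24 h post-plating with 10 nM test compound (some also 100 nM). Test compound was added alone or 30 min before 100 nM Ang II; 10 μM PD 123319 was given 30 min before agonist. On day 4, phase-contrast micrographs were scored as % of ≥400 cells bearing a neurite longer than the cell body. Duplicates, three independent experiments, mean ± SEM, two-way ANOVA.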

AT2 receptor [3] = molecular target: T1, AT2 receptor (Sus scrofa, UniProt A0A4X1W622); assay: AT2 receptor binding, displacement of [125I]Ang II from pig uterus; details: versus compound 3
T1 sequence (A0A4X1W622 1-362): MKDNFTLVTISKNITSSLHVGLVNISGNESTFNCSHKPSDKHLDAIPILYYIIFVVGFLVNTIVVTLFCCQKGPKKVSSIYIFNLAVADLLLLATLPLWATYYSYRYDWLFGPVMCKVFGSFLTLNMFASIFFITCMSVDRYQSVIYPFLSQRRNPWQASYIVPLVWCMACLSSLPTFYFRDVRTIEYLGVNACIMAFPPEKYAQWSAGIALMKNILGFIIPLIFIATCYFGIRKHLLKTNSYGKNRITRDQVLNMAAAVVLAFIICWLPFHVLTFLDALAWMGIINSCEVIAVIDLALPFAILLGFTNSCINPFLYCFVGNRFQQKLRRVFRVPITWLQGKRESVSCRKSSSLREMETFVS

AT2 receptor [4] = details: AT2R antagonist; cited from earlier work

For `CC(C)(C)c1cc(C=C(C#N)C(N)=S)cc(C(C)(C)C)c1O` [AG879, α-cyano-(3,5-di-t-butyl-4-hydroxy)thiocinnamide], the “Effect on neurite outgrowth (inhibition)” value (AT2 receptor [1]) is given as “total” and the “Inhibition of the p42/p44mapk pathway” value (p42/p44mapk pathway) is given as “only partially inhibits”.
With `CCCCOC(=O)NS(=O)(=O)c1ccc2c(c1-c1ccc(Cn3ccnc3)cc1)CCC2C(C)C` (centres unmarked) [Compound 7a, N-(Butoxycarbonyl)-4-[4-(imidazol-1-yl)-methylphenyl]-1-isopropylindan-5-sulfonamide] the “Degree of neurite outgrowth induced” value (AT2 receptor [2]; 10 nM, NG108-15 cells) was “highest degree of neurite outgrowth among this set of compounds”, the “Function (10 nM)” value (AT2 receptor [2]; 10 nM, NG108-15 cells) was “strong agonistic effect; also recorded: Agonist” and the “Loss in affinity compared to non rigidified analogue 3” value (AT2 receptor [3]) was roughly 200 times.
For `CCCCOC(=O)NS(=O)(=O)c1ccc2c(c1-c1ccc(Cn3ccnc3)cc1)CCC2C(C)C` (centres unmarked) [Compound 7b, N-(Butoxycarbonyl)-4-[4-(imidazol-1-yl)-methylphenyl]-1-isopropylindan-5-sulfonamide], the “Function (10 nM)” value (AT2 receptor [2]; 10 nM, NG108-15 cells) was “antagonism; also recorded: Antagonist”.
For `CCCCOC(=O)NS(=O)(=O)c1ccc2c(c1-c1cccc(Cn3ccnc3)c1)CCC2C(C)C` (centres unmarked) [Compound 8a, N-(Butoxycarbonyl)-4-[3-(imidazol-1-yl)-methylphenyl]-1-isopropylindan-5-sulfonamide], the “Function (10 nM)” value (AT2 receptor [2]; 10 nM, NG108-15 cells) was “Antagonist”.
In the case of `CCCCOC(=O)NS(=O)(=O)c1ccc2c(c1-c1cccc(Cn3ccnc3)c1)CCC2C(C)C` (centres unmarked) [Compound 8b, N-(Butoxycarbonyl)-4-[3-(imidazol-1-yl)-methylphenyl]-1-isopropylindan-5-sulfonamide], the “Function (10 nM)” value (AT2 receptor [2]; 10 nM, NG108-15 cells) is reported as “Antagonist”.
In the case of `CCCCOC(=O)NS(=O)(=O)c1cc2c(cc1-c1ccc(Cn3ccnc3)cc1)CCC2C(C)C` (centres unmarked) [Compound 9a, N-(Butoxycarbonyl)-5-[4-(imidazol-1-yl)-methylphenyl]-1-isopropylindan-6-sulfonamide], the “Function (10 nM)” value (AT2 receptor [2]; 10 nM, NG108-15 cells) is reported as “agonistic properties; also recorded: Agonist”.
With `CCCCOC(=O)NS(=O)(=O)c1cc2c(cc1-c1ccc(Cn3ccnc3)cc1)CCC2C(C)C` (centres unmarked) [Compound 9b, N-(Butoxycarbonyl)-5-[4-(imidazol-1-yl)-methylphenyl]-1-isopropylindan-6-sulfonamide] the “Function (10 nM)” value (AT2 receptor [2]; 10 nM, NG108-15 cells) was “agonistic properties; also recorded: Agonist”.
In the case of `CCCCOC(=O)NS(=O)(=O)c1cc2c(cc1-c1cccc(Cn3ccnc3)c1)CCC2C(C)C` (centres unmarked) [Compound 10a, N-(Butoxycarbonyl)-5-[3-(imidazol-1-yl)-methylphenyl]-1-isopropylindan-6-sulfonamide], the “Function (10 nM)” value (AT2 receptor [2]; 10 nM, NG108-15 cells) is reported as “Antagonist”.
In the case of `CCCCOC(=O)NS(=O)(=O)c1cc2c(cc1-c1cccc(Cn3ccnc3)c1)CCC2C(C)C` (centres unmarked) [Compound 10b, N-(Butoxycarbonyl)-5-[3-(imidazol-1-yl)-methylphenyl]-1-isopropylindan-6-sulfonamide], the “Function (10 nM)” value (AT2 receptor [2]; 10 nM, NG108-15 cells) is reported as “agonistic effect; also recorded: Agonist”.
For `Cc1cc(Cn2cnc3c2C[C@@H](C(=O)O)N(C(=O)C(c2ccccc2)c2ccccc2)C3)ccc1N(C)C` [PD 123319, reference compound], the “Effect of co-incubation on induced neurite outgrowth” value (AT2 receptor [2]; 10 μM PD 123319 co-incubated with agonists) is given as “reduced the induced neurite outgrowth”, the “Morphology on treatment alone” value (AT2 receptor [2]; PD 123319 alone, data not shown) is given as “did not alter the morphology compared to untreated cells” and the IC50 (AT2 receptor [4]) is given as 34 nM.
For “Ang II: hypertensive octapeptide angiotensin II”, the “Induction of neurite outgrowth” value (AT2 receptor [1]) is given as “induces neurite outgrowth”.
In the case of “Nα-nicotinoyl-Tyr-(Nα-Cbz-Arg)-Lys-His-Pro-Ile [CGP-42112]”, the “Induction of neurite outgrowth” value (AT2 receptor [1]) is listed as “induces neurite outgrowth”.
